In ChEMBL document CHEMBL4145471, “New 1,5 and 2,5-disubstituted tetrazoles-dependent activity towards surface barrier of Candida albicans” (Eur J Med Chem, 2018):
Activity calls are given as the source filed them. The rule behind the calls is not given here.

Assays:
[1] = system: Candida albicans; assay: Antifungal activity against Candida albicans ATCC 90028 at 0.0313 ug/ml after 18 hrs relative to control; format: functional
[2] = system: Caco-2; assay: Cytotoxicity against human Caco2 cells assessed as reduction in cell viability at 256 ug/ml after 18 hrs by XTT assay ralative to control; format: cell-based; details: caco-2, 18 h
Procedure, shortened: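 Caco-2 cells were exposed to compound at 256, 16 or 0.0313 µg/mL for 18 h, then given XTT reagent for 4–6 h. Absorbance was read at 475 nm with a 660 nm reference, and viability and toxicity were expressed as %. CC50 was taken as the concentration giving 50% viability loss. Means ± SD of three independent experiments, samples in duplicate.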

[3] = Toxicity in Galleria mellonella larvae assessed as survival at 256 ug/ml after 96 hrs relative to control; format: organism-based; details: in vivo
Procedure, shortened: (§1)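 Uninfected larvae, groups of 10, injected with compound in RPMI at 256, 16 or 0.0313 µg/mL; PBS-injected larvae as controls. Kept at 37°C in darkness up to 96 h, monitored daily; death is no response to physical stimuli. Mobility, cocoon formation, melanization and survival scored as health index. Three independent experiments, samples in duplicate; Wilcoxon signed-rank test vs control.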

[4] = Toxicity in Galleria mellonella larvae assessed as survival at 16 ug/ml after 96 hrs relative to control; format: organism-based; details: in vivo; procedure, shortened: as §1
[5] = Toxicity in Galleria mellonella larvae assessed as survival at 0.0313 ug/ml after 96 hrs relative to control; format: organism-based; details: in vivo; procedure, shortened: as §1
[6] = system: Candida albicans; assay: Antifungal activity against Candida albicans ATCC 90028 assessed as growth inhibition at 100 ug/ml after 7 days in presence of sorbitol by M27-A3 microdilution method; format: functional, organism-based
Procedure, shortened: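 Osmotic protection variant of M27-A3. Tetrazoles serially diluted (1.04-400 µg/mL) in Sabouraud dextrose broth; inoculum 1.7×10^3 CFU/mL in SDB with sorbitol at 0.8 M final. Plates at 35°C, read visually and at OD405 after 2 and 7 days; triplicate.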

[7] = system: Candida albicans; assay: Synergistic antifungal activity against Candida albicans ATCC 90028 at 80 ug/ml after 48 hrs in presence of 40 ug/ml fluconazol by checkerboard assay relative to control; format: functional
Procedure, shortened: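 Checkerboard in C. albicans ATCC 90028, inoculum prepared per CLSI M27-A3 in RPMI. Fluconazole serially diluted 80-1.25 µg/mL across the plate against the partner compound at 80-1.25 µg/mL final. Incubated 48 h at 35°C. Metabolic activity read by XTT reduction at 475 nm (660 nm reference), given as % of the untreated growth control.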

[8] = system: Candida albicans; assay: Synergistic antifungal activity against Candida albicans ATCC 90028 at 1.25 ug/ml after 48 hrs in presence of 2.5 ug/ml fluconazol by checkerboard assay relative to control; format: functional
Procedure, shortened: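 Checkerboard microdilution (M27-A3) on C. albicans ATCC 90028 in RPMI 1640: fluconazole (80-1.25 µg/mL) crossed with tetrazole (80-1.25 µg/mL final), incubated at 35°C for 48 h. Growth by OD405 at 18 and 48 h, endpoint taken as 100% inhibition. FIC index = sum of the two agents' FICs; <1 synergism, >1 antagonism.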

[9] = system: Candida albicans; assay: Antifungal activity against Candida albicans ATCC 90028 assessed as total FIC index at 80 ug/ml in presence of fluconazol after 48 hrs by checkerboard-based XTT assay; format: functional
Procedure, shortened: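 Checkerboard against strain ATCC 90028, inoculum per M27-A3: fluconazole 80-1.25 µg/mL on one axis, tetrazole 80-1.25 µg/mL on the other. Plates at 35°C for 48 h, then XTT metabolic reduction read at 475 nm (660 nm reference). Activity is the drop in mean absorbance against untreated growth control. FICs and their summed FIC index are taken at 50% reduction in metabolic activity.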

[10] = system: Candida albicans; assay: Induction of necrosis in Candida albicans ATCC 90028 protoplast at 16 ug/ml after 18 hrs Annexin V-FITC/propidium iodide staining based flow cytometry (reference value: 40.48 +/- 16.81%); format: functional
[11] = system: Candida albicans; assay: Induction of apoptosis in Candida albicans ATCC 90028 protoplast assessed as late apoptotic cells at 16 ug/ml after 18 hrs Annexin V-FITC/propidium iodide staining based flow cytometry ( Rvb = 0.20 +/- 0.28%); format: functional
[12] = system: Candida albicans; assay: Induction of apoptosis in Candida albicans ATCC 90028 protoplast assessed as viable cells at 16 ug/ml after 18 hrs Annexin V-FITC/propidium iodide staining based flow cytometry ( Rvb = 59.19 +/- 11%); format: functional
[13] = system: Candida albicans; assay: Induction of apoptosis in Candida albicans ATCC 90028 protoplast assessed as early apoptotic cells at 16 ug/ml after 18 hrs Annexin V-FITC/propidium iodide staining based flow cytometry ( Rvb = 0.13 +/- 0.06%); format: functional
[14] = system: Candida albicans; assay: Antifungal activity against Candida albicans ATCC 90028 assessed as reduction in cell adherence to human Caco2 cells at 256 ug/ml preincubated for 2 hrs followed by compound washout and resuspended in RPMI medium measured after 18 hrs by colony counting assay relative to control; format: functional; design: scale not given: the % may be the effect or the level left
Procedure, shortened: (§2)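 Yeasts grown 18 h in YEPD at 30°C, then exposed at 10^4/mL to compound in RPMI for 2 h at 35°C with shaking. Washed twice in PBS, resuspended in RPMI and added to Caco-2 monolayers (18 h culture in EMEM/10% FCS) for 2 h at 37°C, 5% CO2. Non-adherent cells rinsed off, Caco-2 lysed with water, and adherent yeasts counted as colonies on Sabouraud agar after 18 h at 30°C. Expressed as % of cells added versus untreated; three experiments.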

[15] = system: Candida albicans; assay: Antifungal activity against Candida albicans ATCC 90028 assessed as reduction in cell adherence to human Caco2 cells at 16 ug/ml preincubated for 2 hrs followed by compound washout and resuspended in RPMI medium measured after 18 hrs by colony counting assay relative to control; format: functional; design: scale not given: the % may be the effect or the level left; procedure, shortened: as §2
[16] = system: Candida albicans; assay: Antifungal activity against Candida albicans ATCC 90028 infected in Galleria mellonella larvae assessed as survival at 16 ug/ml treated for 30 to 60 mins post infection; format: functional
Procedure, shortened: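 Larvae (195±17 mg, ethanol-disinfected) injected with 10 µL C. albicans suspension into last right proleg; single 10 µL dose (16 µg/mL in RPMI, diluted from 1600 µg/mL stock) into last left proleg 30 min or 1 h later. Controls: infected untreated and PBS-injected. Survival monitored every 24 h for 2 days; health index scored. At least three independent experiments.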

[17] = system: Candida albicans; assay: Induction of late apoptosis in Candida albicans ATCC 90028 biofilms assessed as formation of condense chromatin at 16 ug/ml after 18 hrs by propidium iodide/acridine orange staining based confocal laser scanning microscopic analysis; format: functional, organism-based
Procedure, shortened: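 Caco-2-free model: the TR146 epithelial layer, 21 days post-seeding on filter inserts, was inoculated with 1.0–1.2×10^5/mL log-phase ATCC 90028 yeast. Biofilms were treated at 256, 16 or 0.0313 µg/mL for 18–48 h at 37°C in 5% CO2 and washed with PBS. Unfixed cells were stained with propidium iodide (5 µg/mL) and acridine orange, then imaged by confocal laser scanning microscopy.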

| SMILES | Activity [1] [%] | Activity [2] [%] | survival at 96 h [3] [%] | survival at 96 h [4] [%] | survival at 96 h [5] [%] | growth inhibition (GI) [6] | growth inhibition (GI) [7] [%] | growth inhibition (GI) [8] [%] | fractional inhibitory concentration index (FICI) [9] | Activity [10] [%] | Activity [11] [%] | Activity [12] [%] | Activity [13] [%] | Activity [14] [%] | Activity [15] [%] | Survival [16] | Activity [17] |
| --- | --- | --- | --- | --- | --- | --- | --- | --- | --- | --- | --- | --- | --- | --- | --- | --- | --- |
| ClCCCn1nnnc1-c1ccccc1Cl | 99.51 | 63.27 | 100 | 100 | 100 | inactive | 99.79 | 99.64 | >10 | 89.92 | 0.23 | 1.85 | 8 | – | – | – | – |
| CCOC(=O)CCn1nnc(-c2ccccc2)n1 | 99.34 | 45.49 | 100 | 100 | 100 | Active | 99.34 | – | – | 97.03 | 1.2 | 1.67 | 0.1 | 59.12 | 65.41 | <=18 hr | Active |
| Cc1ccc(-c2nnn(CCCN3CCOCC3)n2)cc1 | 99.87 | 13.04 | – | – | – | – | 99.21 | 99.23 | >6.25 | – | – | – | – | – | 14.18 | – | – |
